Test results reported in ChEMBL document CHEMBL4130442, “Design, synthesis and structure-activity relationship studies of a focused library of pyrimidine moiety with anti-proliferative and anti-metastasis activities in triple negative breast cancer” (Eur J Med Chem, 2017).
Activity calls are given as the source filed them. The calls are words filed in the database; no cut-off is given here.

How the values were obtained:
[1] = target: T1, Platelet-derived growth factor receptor beta (Homo sapiens, UniProt P09619); assay: Inhibition of PDGFRbeta in human MDA-MB-231 cells assessed as Akt Thr305 phosphorylation level at 2.5 uM incubated for 24 hrs in presence of PDGFRbeta siRNA by Western blot relative to untreated control; assay type: cell-based
Procedure, shortened: (§1)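 Cells were transfected with control or PDGFR-β siRNA, then treated with 2.5 μM compound for 24 h. PDGFR-β-AKT-ULK1 pathway phospho-proteins were assessed by western blot: lysis in Hepes pH 7.4 / Triton buffer, 10-15% SDS-PAGE, PVDF, ECL detection, β-actin as loading control.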

MDA-MB-231 [2] = assay: Induction of apoptosis in human MDA-MB-231 cells at 2.5 to 10 uM incubated for 24 hrs by Annexin V/propidium iodide staining based flow cytometry; assay type: functional, cell-based
[3] = target: T1, Platelet-derived growth factor receptor beta; assay: Inhibition of PDGFRbeta in human MDA-MB-231 cells assessed as Akt Ser473 phosphorylation level at 10 uM incubated for 24 hrs by Western blot relative to untreated control; assay type: cell-based
Procedure, shortened: (§2)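 Cells were treated 24 h at several concentrations. Pooled adherent and floating cells were lysed in Hepes 50 mM pH 7.4 / 1% Triton X-100 buffer with vanadate, NaF, EDTA, PMSF, aprotinin and leupeptin. Equal protein was run on 10-15% SDS-PAGE and blotted to PVDF. PDGFR-β-AKT-ULK1 pathway phospho-proteins were probed and detected by ECL, with β-actin as loading control.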

MDA-MB-231 [4] = assay: Effect on total mTOR protein level in human MDA-MB-231 cells at 2.5 uM incubated for 24 hrs by Western blot relative to untreated control; assay type: ADME, cell-based; conditions: mda-mb-231, 24 h
Procedure, shortened: (§3)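 MDA-MB-231 cells were exposed for 24 h. Adherent and floating cells were pooled and lysed for 1 h at 4 °C in 50 mM Hepes pH 7.4 with 1% Triton X-100, orthovanadate, NaF, EDTA, PMSF, aprotinin and leupeptin. After 12,000 rpm clearing, equal protein was run on 10-15% SDS-PAGE and blotted to PVDF. Detection used HRP-ECL, with β-actin as loading control and densitometric quantification.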

MDA-MB-231 [5] = assay: Effect on total MEK1/2 protein level in human MDA-MB-231 cells at 2.5 uM incubated for 24 hrs in presence of PDGFRbeta siRNA by Western blot relative to untreated control; assay type: cell-based; conditions: mda-mb-231, 24 h
MDA-MB-231 [6] = assay: Effect on total Ras protein level in human MDA-MB-231 cells at 2.5 uM incubated for 24 hrs in presence of PDGFRbeta siRNA by Western blot relative to untreated control; assay type: cell-based; conditions: mda-mb-231, 24 h
[7] = target: T1, Platelet-derived growth factor receptor beta; assay: Inhibition of PDGFRbeta in human MDA-MB-231 cells assessed as C-Raf Ser259 phosphorylation level at 10 uM incubated for 24 hrs in presence of PDGFRbeta siRNA by Western blot relative to untreated control; assay type: cell-based
MCF7 = assay: Antiproliferative activity against human MCF7 cells incubated for 24 hrs by MTT assay; assay type: functional, cell-based; conditions: MCF7, 24 h
MDA-MB-231 [8] = assay: Induction of autophagy in human MDA-MB-231 cells assessed as change in LC3-2 protein level at 2.5 uM incubated for 24 hrs in absence of PDGFRbeta siRNA by Western blot method relative to untreated control; assay type: functional
Procedure, shortened: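 Before treatment, MDA-MB-231 cells were transfected with control or PDGFR-β siRNA, then exposed to 2.5 μM compound for 24 h. Lysates of pooled adherent and floating cells were immunoblotted (10-15% SDS-PAGE, PVDF, ECL) for PDGFR-β-AKT-ULK1 autophagy signalling markers, with β-actin as loading control.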

[9] = target: T1, Platelet-derived growth factor receptor beta; assay: Inhibition of PDGFRbeta in human MDA-MB-231 cells assessed as Akt Ser473 phosphorylation level at 2.5 uM incubated for 24 hrs in presence of PDGFRbeta siRNA by Western blot relative to untreated control; assay type: cell-based; procedure, shortened: as §1
MDA-MB-231 [10] = assay: Effect on total c-Raf protein level in human MDA-MB-231 cells at 10 uM incubated for 24 hrs in presence of PDGFRbeta siRNA by Western blot relative to untreated control; assay type: cell-based; conditions: mda-mb-231, 24 h
MDA-MB-231 [11] = assay: Effect on total PDGFRbeta protein level in human MDA-MB-231 cells at 5 uM incubated for 24 hrs by Western blot relative to untreated control; assay type: ADME, cell-based; conditions: mda-mb-231, 24 h; procedure, shortened: as §3
MDA-MB-231 [12] = assay: Effect on total c-Raf protein level in human MDA-MB-231 cells at 5 uM incubated for 24 hrs in presence of PDGFRbeta siRNA by Western blot relative to untreated control; assay type: cell-based; conditions: mda-mb-231, 24 h
MDA-MB-231 [13] = assay: Activation of ERK in human MDA-MB-231 cells assessed as ERK Thr202/Tyr204 phosphorylation level at 2.5 to 10 uM incubated for 24 hrs by immunocytochemistry; assay type: cell-based
Procedure, shortened: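 MDA-MB-231 cells (ATCC; DMEM, 10% FBS, 5% CO2) were treated, blocked in PBS with 1.5% goat serum, then given p-ERK antibody (1:200 in PBS with 1% BSA) overnight at 4 °C. TRITC-labelled secondary antibody followed for 1 h at room temperature. Nuclear fluorescence was read by microscopy.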

[14] = target: T1, Platelet-derived growth factor receptor beta; assay: Inhibition of PDGFRbeta in human MDA-MB-231 cells assessed as C-Raf Ser338 phosphorylation level at 10 uM incubated for 24 hrs in presence of PDGFRbeta siRNA by Western blot relative to untreated control; assay type: cell-based
MDA-MB-231 [15] = assay: Effect on total PDGFRbeta protein level in human MDA-MB-231 cells at 10 uM incubated for 24 hrs by Western blot relative to untreated control; assay type: ADME, cell-based; conditions: mda-mb-231, 24 h; procedure, shortened: as §3
MDA-MB-231 [16] = assay: Induction of autophagy in human MDA-MB-231 cells assessed as change in p62 protein level at 2.5 uM incubated for 24 hrs by Western blot method relative to untreated control; assay type: functional; procedure, shortened: as §3
[17] = target: T1, Platelet-derived growth factor receptor beta; assay: Inhibition of PDGFRbeta in human MDA-MB-231 cells assessed as ULK Ser555 phosphorylation level at 2.5 uM incubated for 24 hrs by Western blot relative to untreated control; assay type: cell-based; procedure, shortened: as §2
[18] = target: T1, Platelet-derived growth factor receptor beta; assay: Inhibition of PDGFRbeta in human MDA-MB-231 cells assessed as PDGFRbeta Tyr740 phosphorylation level at 2.5 uM incubated for 24 hrs by Western blot relative to untreated control; assay type: cell-based; procedure, shortened: as §2
MDA-MB-231 [19] = assay: Induction of apoptosis in human MDA-MB-231 cells assessed as change in cleaved caspase-3 protein level at 10 uM incubated for 24 hrs by Western blot method relative to untreated control; assay type: functional; procedure, shortened: as §3
MDA-MB-231 [20] = assay: Induction of apoptosis in human MDA-MB-231 cells assessed as change in cleaved PARP protein level at 10 uM incubated for 24 hrs by Western blot method relative to untreated control; assay type: functional; procedure, shortened: as §3
[21] = target: T1, Platelet-derived growth factor receptor beta; assay: Inhibition of PDGFRbeta in human MDA-MB-231 cells assessed as Akt Ser473 phosphorylation level at 2.5 uM incubated for 24 hrs in presence of control siRNA by Western blot relative to untreated control; assay type: cell-based; procedure, shortened: as §1

T1 sequence (P09619 whole entry): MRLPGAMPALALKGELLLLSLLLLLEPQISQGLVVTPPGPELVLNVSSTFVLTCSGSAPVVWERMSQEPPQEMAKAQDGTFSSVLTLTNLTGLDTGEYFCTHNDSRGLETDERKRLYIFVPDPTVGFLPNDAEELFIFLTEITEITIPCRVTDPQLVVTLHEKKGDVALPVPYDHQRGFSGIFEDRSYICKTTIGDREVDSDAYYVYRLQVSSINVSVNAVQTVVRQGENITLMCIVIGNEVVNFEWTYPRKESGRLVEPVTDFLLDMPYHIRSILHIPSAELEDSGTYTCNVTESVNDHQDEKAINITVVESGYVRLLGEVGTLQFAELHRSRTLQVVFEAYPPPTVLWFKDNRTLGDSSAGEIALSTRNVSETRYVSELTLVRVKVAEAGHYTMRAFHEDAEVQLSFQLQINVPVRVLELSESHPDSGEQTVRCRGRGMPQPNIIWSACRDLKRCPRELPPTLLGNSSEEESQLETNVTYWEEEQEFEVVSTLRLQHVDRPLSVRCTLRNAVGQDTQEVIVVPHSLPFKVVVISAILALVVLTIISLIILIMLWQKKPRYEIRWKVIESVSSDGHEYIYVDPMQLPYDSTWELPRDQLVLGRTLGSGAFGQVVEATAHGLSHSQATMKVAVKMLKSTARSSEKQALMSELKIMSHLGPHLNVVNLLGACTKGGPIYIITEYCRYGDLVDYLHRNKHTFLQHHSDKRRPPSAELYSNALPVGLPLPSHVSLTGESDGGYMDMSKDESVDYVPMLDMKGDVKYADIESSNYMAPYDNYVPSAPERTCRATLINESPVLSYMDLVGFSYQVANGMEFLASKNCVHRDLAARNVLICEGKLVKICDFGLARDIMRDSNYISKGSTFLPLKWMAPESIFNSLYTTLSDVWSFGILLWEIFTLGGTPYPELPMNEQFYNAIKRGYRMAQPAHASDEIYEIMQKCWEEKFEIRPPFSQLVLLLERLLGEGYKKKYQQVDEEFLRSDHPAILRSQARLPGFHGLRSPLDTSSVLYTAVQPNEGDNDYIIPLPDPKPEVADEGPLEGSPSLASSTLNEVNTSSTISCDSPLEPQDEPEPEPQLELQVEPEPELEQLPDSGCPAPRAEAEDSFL

## COc1cccc(Nc2cc(N3CCN(C(=O)Nc4ccc(C(F)(F)F)cc4)CC3)ncn2)c1
[1]
  fold change (FC): 0.04
MDA-MB-231 [2]
  Activity: Active
[3]
  fold change (FC): 0.18
MDA-MB-231 [4]
  fold change (FC): 0.37
MDA-MB-231 [5]
  fold change (FC): 1.05
MDA-MB-231 [6]
  fold change (FC): 1.2
[7]
  fold change (FC): 0.95
MCF7
  IC50: 2160 nM
MDA-MB-231 [8]
  fold change (FC): 2.87
[9]
  fold change (FC): 0.52
MDA-MB-231 [10]
  fold change (FC): 1.23
MDA-MB-231 [11]
  fold change (FC): 1.1
MDA-MB-231 [12]
  fold change (FC): 0.82
MDA-MB-231 [13]
  Activity: Active
[14]
  fold change (FC): 0.66
MDA-MB-231 [15]
  fold change (FC): 0.55
MDA-MB-231 [16]
  fold change (FC): 0.78
[17]
  fold change (FC): 4.5
[18]
  fold change (FC): 1.2
MDA-MB-231 [19]
  fold change (FC): 0.32
MDA-MB-231 [20]
  fold change (FC): 0.97
[21]
  fold change (FC): 0.88
